Rows were chosen to be rich in hits. Some 2.9% of all compounds tested hit in one or more screens of this group.
dFosB activator: enhances mouse delta FosB homodimer DNA binding | purified delta FosB, TAMRA-CDK5 oligo fluorescence polarization; percent of positive-control signal above neutral wells | activation, % at 25 µM | P13346 | actives 0.99% (n = 340,000);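 active = mean activation above about 17%, with every replicate also reaching it, limit read from the data, passing the limit was not always enough; inconclusive = only one of the two conditions met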
HIV Env fusion: HIV envelope-mediated fusion inhibition; HeLa-JRFL Env/CEM21 cell fusion, luciferase; inhibition, % at 12.3 µM; actives 1.1% (n = 360,000);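 active = mean replicate inhibition score of at least 50 and every replicate individually at or above 50; inconclusive = only one of the two criteria met; inactive = mean below 50 and not all replicates reaching 50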;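 also: 0% = plate neutral controls and 100% = maraviroc near 300 nM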
Cneo AK release: Cryptococcus neoformans lysis via adenylate kinase release | C. neoformans lysis, adenylate kinase release luminescence, 4 h; normalised: neutral wells 0, clomiphene wells 100 | AID 651654 | actives 0.2% (n = 360,000) | lysis activity, % at 15 µM;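 active = mean lysis activity across replicates of at least 80%, whatever share of replicates individually reach that level; inactive = mean lysis activity below 80%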
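Assay system: log-phase C. neoformans yeast / Quantity: yeast cell density of 5 × 10^6 cells/mL / Medium: fresh YPD growth medium / Compound: single dose / Timing: static 4 h at 37 °C with compound, 1 h detection / Measured by: adenylate kinase release luminescence / Read-out: lysis from increased AK signal / Benchmarks: Clomiphene as positive lysis control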
PAX8 inh HTS: inhibitors of PAX8 transcriptional activity in RMG-I cells; RMG-I TPO-luciferase reporter, SteadyGlo, 24 h; inhibition, % at 12.6 µM; actives 1.2% (n = 360,000);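 active = mean replicate inhibition at least 60% with every replicate also reaching 60%; inconclusive = only one of the two criteria is met; inactive = mean below 60% and not all replicates reaching 60%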;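 also: luciferase light reporting Pax8 driven TPO promoter activity; plate controls were median of neutral control wells for no effect and mitoxantrone controls for full effect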
CDK5 inh: blocks human CDK5/p35 kinase activity; inhibition, % at 10 µM; actives 0.01% (n = 330,000); AID 488839; Recombinant CDK5/p35, ADP-Glo luminescence, 60 min; Q00535+Q15078;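 active = highest replicate inhibition of at least 50% and at least 75% of replicates reaching 50%; inconclusive = only one of the two criteria met; inactive = both criteria failed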;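 also: plate controls were DMSO neutral control for no effect and GW8510 at 10 µM for full effect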
GSIS activator: primary screen for activators of insulin secretion dependent on glucose, INS-1E cells, GLuc reporter luminescence. actives 0.61% (n = 370,000). INS-1E GLuc reporter insulin secretion, 2-3 h. AID 743287. activation, % at 16.6 µM;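 active = lowest replicate activation of at least 40%, so every replicate reaches that level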;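 also: 0% = median of neutral control wells and 100% = median of IBMX positive control wells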
Numbers without * were called inactive; ? = inconclusive; nt = not tested or not shown; ! = not confirmed by another sample; [ ] = remark or other dose.

SMILES	dFosB activator	HIV Env fusion	Cneo AK release	PAX8 inh HTS	CDK5 inh	GSIS activator
COc1ccc(NC(=O)Nc2ccc3c(c2)CC(=O)N([C@@H](C)CO)C[C@@H](C)[C@H](CN(C)C(=O)Nc2c(C)noc2C)O3)cc1	nt	-13[16.7 µM]	-2	-17	nt	2
CCCN1[C@@H]2c3ccc(-c4ccccc4)c(=O)n3C[C@@H]2[C@@H](CO)[C@@H]1C(=O)NCC1CC1	nt	nt	47	6	nt	-5
NC(Cc1ccc(C(F)(F)F)cc1)c1csc(NC(=O)Nc2ccccc2)n1 (stereo not given)	nt	78*	-2	-4	nt	4
COCC(=O)N1[C@@H](C#N)[C@@H](c2ccc(C3=CCCC3)cc2)[C@@H]1CO	nt	-11[16.7 µM]	-1	-1	nt	7
Cc1noc(C)c1NC(=O)Nc1cccc2c1O[C@H](CN(C)C)[C@@H](C)CN([C@@H](C)CO)C2=O	nt	nt	2	2	nt	6
c1csc(C(c2nnnn2C2CCCCC2)N2CCCC3(CCCCC3)C2)c1 (stereo not given)	2	115*	1	38	-1	25
O=C(C[C@H]1C=C[C@@H](NC(=O)C2CCC2)[C@@H](CO)O1)NCc1ccncc1	nt	4[16.7 µM]	-2	-17	nt	-1
C[C@H](CO)N1C[C@H](C)[C@H](CN(C)C(=O)Nc2ccc(F)cc2)OCCCC[C@H](C)Oc2ccc(NS(=O)(=O)c3ccc(Cl)cc3)cc2C1=O	nt	-16[16.7 µM]	10	61*	nt	-33
O=C(NC1CCCC1)C(c1cccs1)N(C(=O)c1ccco1)c1ccc2c(c1)OCO2 (stereo not given)	-4	?	0	5	-1	nt
COc1ccc(S(=O)(=O)N(C)C[C@H]2OCCCC[C@@H](C)Oc3ccc(NS(=O)(=O)c4c(C)noc4C)cc3C(=O)N([C@H](C)CO)C[C@H]2C)cc1	nt	14[16.7 µM]	0	77*	nt	-17
COc1ccc(S(=O)(=O)N(C)C[C@H]2OCCCC[C@H](C)Oc3ccc(NS(=O)(=O)c4c(C)noc4C)cc3C(=O)N([C@H](C)CO)C[C@@H]2C)cc1	nt	-60[16.7 µM]	0	12	nt	-15
CCOC(=O)c1c(-c2ccc(C)o2)csc1NC(=O)COC(=O)c1ccc(NC(N)=O)cc1	0	-59	-2	-8	2	50*
O=C(NCC1CCCO1)C(=O)NCC(c1ccco1)N1CCN(c2ccccc2)CC1 (stereo not given)	-3	nt	-2	151*	0	-3
CC1CCN(c2ccc(-c3cccs3)nn2)CC1	-7	16	-3	84*	10	2
CCN(C[C@@H]1[C@@H](c2ccc(-c3ccccc3)cc2)[C@@H](CO)N1CC1CC1)C(C)=O	nt	nt	nt	nt	nt	-12
Cc1nc(-c2ccc(NC(=O)c3ccco3)cc2)cs1	2	28	-4	88*	4	9
O=C(C[C@H]1C=C[C@H](NC(=O)CCN2CCCCC2)[C@H](CO)O1)Nc1ccc(-c2ccccc2)cc1	nt	-12[16.7 µM]	-1	-2	nt	5
COc1cc(C2C(C#N)=C(N)Oc3c2ccc2ccccc32)ccc1OCC(=O)Nc1ccc(C)cc1 (stereo not given)	-6	-33	-1	36	1	-3
N#Cc1ccc(C(=O)NC(=S)NC2CCCCC2)cc1	-12	nt	7	-26	-1	-2
Cc1ccc(-n2nnnc2CNC(=O)c2ccc(Br)o2)cc1C	-2	-18	6	9	nt	-15
CC1(C)CC(=O)C=C(c2ccccc2-c2ccc(S(C)(=O)=O)cc2)C1=O	nt	1	2	-3	nt	49*
CC[C@@]12C(=O)N(c3cccc(Br)c3)C(=O)N1[C@H](c1ccc(OC)cc1)[C@@H]1C(=O)N(C(C)(C)C)C(=O)[C@@H]12	-9	96*	2	17	1	-26
COCC(C)n1c(-c2ccc3c(c2)NC(=O)CO3)csc1=Nc1ccc(OC(F)F)cc1 (stereo not given)	8	83*!	nt	43	-3	-13
O=C(Nc1ccccc1C(=O)Nc1nnc(C(F)(F)F)s1)c1ccccc1Cl	-16	18	nt	63*	-3	-56
